{"data": "Measured values from different studies", "target": "MAP kinase-interacting serine/threonine-protein kinase 1 (MKNK1, Homo sapiens, UniProt Q9BUB5)"}
{"SMILES": "COc1cc(-c2cn(C3CCc4c(F)cccc4N(CC(F)(F)F)C3=O)nn2)ccc1-n1cnc(C)c1 (stereo not shown)", "test": "cell-free assay, competition with immobilised ligand", "setting": "1 µM", "remaining binding": "87%"}
{"SMILES": "C[C@@H]1CN(c2ccc3ncc(-c4ccc5[nH]nc(C6CC6)c5c4)n3n2)C[C@H](C)O1", "test": "binding, competition with immobilised ligand", "setting": "50 nM", "remaining binding": "92%"}
{"SMILES": "N[C@@H]1CCN(c2nccc(-c3cnn4ncccc34)n2)C1", "test": "binding", "setting": "1 µM", "remaining binding": "68%"}
{"SMILES": "CC(=O)N1CCC(c2ccc(C(=O)NC(=N)N)cc2C(F)(F)F)CC1", "test": "cell-free assay, competition with immobilised ligand", "setting": "1 µM", "remaining binding": "100%"}
{"SMILES": "O=C(c1ccc(Nc2nccc(-c3cc4ccccc4s3)n2)cc1)N1CCC(N2CCCC2)CC1", "test": "binding, competition with immobilised ligand", "setting": "1 µM", "remaining binding": "18%"}
{"SMILES": "FC(F)(F)Oc1cccc(-c2cnc3ccc(-c4ccncc4)nn23)c1", "test": "cell-free assay, competition with immobilised ligand", "setting": "5 µM", "remaining binding": "71%"}
{"SMILES": "C[C@@H]1CN(c2cc(-c3n[nH]c4ccc(OC5(C)CC5)cc34)ncn2)C[C@H](C)O1", "test": "cell-free assay, competition with immobilised ligand", "setting": "0.1 µM", "remaining binding": "67%"}
{"SMILES": "C[C@@H](c1ccc(-n2cnc3c(N)ncnc32)cc1)N1CCc2nn(C)c(Cc3ccccc3)c2C1=O", "test": "binding, competition with immobilised ligand", "setting": "0.1 µM", "remaining binding": "58%"}
{"SMILES": "CO[C@@H](C)c1c(Nc2ccc([C@H](N(C)C(=O)C3CCS(=O)(=O)CC3)C(F)(F)F)cc2)cnc2cc(Cl)nn12", "test": "cell-free assay, competition with immobilised ligand", "setting": "1 µM", "remaining binding": "100%"}
{"SMILES": "CNC(=O)[C@@H]1CC[C@@H](n2c(-c3ccc4cnccc4c3)nc3ccc(C(=O)NCc4cccc(C(N)=O)c4)cc32)C1", "test": "binding, competition with immobilised ligand", "setting": "1 µM", "remaining binding": "100%"}
{"SMILES": "CN(c1nccc(-c2cnn3ncccc23)n1)C1CC1", "test": "binding", "setting": "1 µM", "remaining binding": "98%"}
{"SMILES": "O=C(c1ccc(Nc2ncc(Cl)c(-c3cc4ccccc4s3)n2)cc1)N1CCC(N2CCCC2)CC1", "test": "binding, competition with immobilised ligand", "setting": "1 µM", "remaining binding": "24%"}
{"SMILES": "COc1cnc(Nc2cccc(S(N)(=O)=O)c2)nc1N1CCN(c2ccccc2)CC1", "test": "binding, competition with immobilised ligand", "setting": "1 µM", "remaining binding": "83%"}
{"SMILES": "CC(C)(C)c1ccc(-c2nc(CBr)nn2-c2cccc(O)c2)cc1", "test": "cell-free assay, competition with immobilised ligand", "setting": "10 µM", "remaining binding": "57%"}
{"SMILES": "O=C(Nc1c[nH]nc1C(=O)NC1CCNCC1)c1cc(F)cc(F)c1", "test": "binding, competition with immobilised ligand", "setting": "1 µM", "remaining binding": "100%"}
{"SMILES": "CN(C)c1ncc(F)c(-c2cnn3ncccc23)n1", "test": "binding", "setting": "1 µM", "remaining binding": "62%"}
{"SMILES": "N#Cc1ccccc1CSc1nnc2c(n1)[nH]c1ccccc12", "test": "binding, competition with immobilised ligand", "setting": "10 µM", "remaining binding": "98%"}
{"SMILES": "CC(=O)C1=C(C)N(c2cccc(C(F)(F)F)c2)C(=O)N[C@@H]1c1ccc(C#N)nc1", "test": "cell-free assay, competition with immobilised ligand", "setting": "1 µM", "remaining binding": "100%"}
{"SMILES": "O=C(NCCCN1CCOCC1)c1ccc(Nc2nccc(-c3cc4ccccc4s3)n2)cc1", "test": "binding, competition with immobilised ligand", "setting": "1 µM", "remaining binding": "43%"}
{"SMILES": "CS(=O)(=O)c1cc(C2(NC(=O)c3cncc4c3cnn4-c3ccc(F)cc3)CC2)ccn1", "test": "cell-free assay, competition with immobilised ligand", "setting": "1 µM", "remaining binding": "47%"}
{"SMILES": "F[C@@H]1CCN(c2nccc(-c3cnn4ncccc34)n2)C1", "test": "binding", "setting": "1 µM", "remaining binding": "100%"}
{"SMILES": "CCS(=O)(=O)c1cc2cc(C[C@@](O)(CC(C)(C)c3ccc(F)cc3C(N)=O)C(F)(F)F)[nH]c2cn1", "test": "cell-free assay, competition with immobilised ligand", "setting": "1 µM", "remaining binding": "46%"}
{"SMILES": "CC1CCCN1c1nccc(-c2cnn3ncccc23)n1 (stereo not shown)", "test": "binding", "setting": "1 µM", "remaining binding": "89%"}
{"SMILES": "NS(=O)(=O)c1cc(NC(=O)Cc2ccccc2)ccc1Oc1cccc(Cl)c1", "test": "cell-free assay, competition with immobilised ligand", "setting": "1 µM", "remaining binding": "79%"}
{"SMILES": "C[C@H]1CCN(c2nccc(-c3cnn4ncccc34)n2)C1", "test": "binding", "setting": "1 µM", "remaining binding": "59%"}
